# According to ChEMBL document CHEMBL1153046, “Synthesis and antitumor activity of substituted triazolo[4,3-a]pyrimidin-6-sulfonamide with an incorporated thiazolidinone moiety” (2009):
# How the values were obtained:
# Format in all cases: functional
# [1] = tested on: A549; assay: Growth inhibition of human A549 cells after 48 hrs by sulforhodamine B assay; conditions: A549, 48 h
# Procedure, shortened: (§1)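 NCI 60-cell-line panel. Cells are grown in RPMI1640 with 5% fetal calf serum and 2 mM L-glutamine, seeded at a density set by growth characteristics, and preincubated 24 h. Compound is tested at a minimum of five concentrations at 10-fold dilution, with 48 h continuous exposure. Viability is read by sulforhodamine B protein assay. GI50, TGI and LC50 come from dose-response curves.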
# [2] = tested on: EKVX; assay: Growth inhibition of human EKVX cells after 48 hrs by sulforhodamine B assay; procedure, shortened: as §1
# [3] = tested on: HOP-92; assay: Growth inhibition of human HOP92 cells after 48 hrs by sulforhodamine B assay; conditions: HOP-92, 48 h; procedure, shortened: as §1
# [4] = tested on: NCI-H322M; assay: Growth inhibition of human NCI-H322M cells after 48 hrs by sulforhodamine B assay; procedure, shortened: as §1
# [5] = tested on: COLO 205; assay: Growth inhibition of human COLO205 cells after 48 hrs by sulforhodamine B assay; conditions: COLO 205, 48 h; procedure, shortened: as §1
# [6] = tested on: HCT-116; assay: Growth inhibition of human HCT116 cells after 48 hrs by sulforhodamine B assay; conditions: HCT-116, 48 h; procedure, shortened: as §1
# [7] = tested on: SF-268; assay: Growth inhibition of human SF268 cells after 48 hrs by sulforhodamine B assay; conditions: SF-268, 48 h; for CC50: read-out: LC50 (the source's name); procedure, shortened: as §1
# [8] = tested on: SF-539; assay: Growth inhibition of human SF539 cells after 48 hrs by sulforhodamine B assay; conditions: SF-539, 48 h; procedure, shortened: as §1
# [9] = tested on: SNB-19; assay: Growth inhibition of human SNB19 cells after 48 hrs by sulforhodamine B assay; conditions: SNB-19, 48 h
# Procedure, shortened: (§2)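 NCI 60-cell-line panel (nine cancer types), with cells grown in RPMI1640 plus 5% fetal calf serum and 2 mM L-glutamine. Cells are seeded at a density that depends on the line and preincubated 24 h. Compounds are then applied at a minimum of five 10-fold dilutions over a 5-log range with 48 h continuous exposure. Viability is read by SRB protein assay, and GI50 is derived from dose-response curves in units of 10^-5 M.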
# [10] = tested on: SNB-75; assay: Growth inhibition of human SNB75 cells after 48 hrs by sulforhodamine B assay; conditions: SNB-75, 48 h; procedure, shortened: as §2
# [11] = tested on: M14; assay: Growth inhibition of human M14 cells after 48 hrs by sulforhodamine B assay; conditions: M14, 48 h; procedure, shortened: as §1
# [12] = tested on: SK-MEL-2; assay: Growth inhibition of human SK-MEL-2 cells after 48 hrs by sulforhodamine B assay; conditions: SK-MEL-2, 48 h; procedure, shortened: as §1
# [13] = tested on: IGROV-1; assay: Growth inhibition of human IGROV1 cells after 48 hrs by sulforhodamine B assay; conditions: IGROV-1, 48 h; procedure, shortened: as §1
# [14] = tested on: OVCAR-4; assay: Growth inhibition of human OVCAR4 cells after 48 hrs by sulforhodamine B assay; conditions: OVCAR-4, 48 h; procedure, shortened: as §1
# [15] = tested on: OVCAR-5; assay: Growth inhibition of human OVCAR5 cells after 48 hrs by sulforhodamine B assay; conditions: OVCAR-5, 48 h; procedure, shortened: as §1
# [16] = tested on: SK-OV-3; assay: Growth inhibition of human SKOV3 cells after 48 hrs by sulforhodamine B assay; conditions: SK-OV-3, 48 h; procedure, shortened: as §1
# [17] = tested on: A498; assay: Growth inhibition of human A498 cells after 48 hrs by sulforhodamine B assay; conditions: A498, 48 h; procedure, shortened: as §1
# [18] = tested on: ACHN; assay: Growth inhibition of human ACHN cells after 48 hrs by sulforhodamine B assay; conditions: for CC50: read-out: LC50 (the source's name); procedure, shortened: as §1
# [19] = tested on: RXF 393; assay: Growth inhibition of human RXF393 cells after 48 hrs by sulforhodamine B assay; conditions: RXF 393, 48 h; for CC50: read-out: LC50 (the source's name); procedure, shortened: as §1
# [20] = tested on: SN12C; assay: Growth inhibition of human SN12C cells after 48 hrs by sulforhodamine B assay; procedure, shortened: as §1
# [21] = tested on: TK-10; assay: Growth inhibition of human TK10 cells after 48 hrs by sulforhodamine B assay; conditions: TK-10, 48 h; procedure, shortened: as §2
# [22] = tested on: SF-268; assay: Antiproliferative activity against human SF268 cells assessed as cell growth at 100 uM after 48 hrs by alamar blue assay; conditions: SF-268, 48 h, read-out: Activity
# Procedure, shortened: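 NCI three-cell-line primary screen. Cells are seeded and preincubated in microtiter plates. Compound is added at a single 10^-4 M concentration and cultures are incubated 48 h. The end-point is read with alamar blue. Results are given as percent growth relative to untreated control cells.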
# [23] = tested on: PC-3; assay: Growth inhibition of human PC3 cells after 48 hrs by sulforhodamine B assay; conditions: PC-3, 48 h; procedure, shortened: as §1
# [24] = tested on: DU-145; assay: Growth inhibition of human DU145 cells after 48 hrs by sulforhodamine B assay; conditions: DU-145, 48 h; procedure, shortened: as §1
# [25] = tested on: NCI/ADR-RES; assay: Growth inhibition of human NCI/ADR-RES cells after 48 hrs by sulforhodamine B assay; procedure, shortened: as §1
# [26] = tested on: MDA-MB-435; assay: Growth inhibition of human MDA-MB-435 cells after 48 hrs by sulforhodamine B assay; conditions: MDA-MB-435, 48 h; procedure, shortened: as §1
# [27] = tested on: BT-549; assay: Growth inhibition of human BT549 cells after 48 hrs by sulforhodamine B assay; conditions: BT-549, 48 h; procedure, shortened: as §1
# [28] = tested on: T47D; assay: Growth inhibition of human T47D cells after 48 hrs by sulforhodamine B assay; procedure, shortened: as §2
# [29] = tested on: HL-60(TB); assay: Growth inhibition of human HL-60(TB) cells after 48 hrs by sulforhodamine B assay; conditions: HL-60, 48 h
# Procedure, shortened: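 NCI 60-cell-line panel. Cells were grown in RPMI1640 with 5% fetal calf serum and 2 mM L-glutamine, seeded at a density suited to each line, and preincubated 24 h. Compounds were tested at a minimum of five concentrations at 10-fold dilutions over a 5-log range, with 48 h continuous exposure. Growth was read by sulforhodamine B protein staining, and GI50 was taken from dose-response curves.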
smiles,measurement,setting,value
COc1ccc(/C=N/c2nc3[nH]nc(C)n3c(=O)c2S(=O)(=O)NN2C(=O)C(CN3CCOCC3)SC2c2cccs2)cc1 (stereo not drawn),GI50,[1],19.1 µM
same,TGI,[1],> 100 µM
same,GI50,[2],54.1 µM
same,TGI,[2],> 100 µM
same,GI50,[3],12.4 µM
same,LC50,[3],> 100 µM
same,TGI,[3],> 100 µM
same,GI50,[4],56.9 µM
same,TGI,[4],> 100 µM
same,GI50,[5],14.9 µM
same,TGI,[5],12.8 µM
same,GI50,[6],4.72 µM
same,LC50 (concentration killing 50% of cells),[6],> 100 µM
same,TGI,[6],57.4 µM
same,GI50,[7],18.5 µM
same,TGI,[7],> 100 µM
same,CC50,[7],> 100 µM
same,GI50,[8],7.24 µM
same,LC50,[8],> 100 µM
same,TGI,[8],30.4 µM
same,GI50,[9],34.5 µM
same,TGI,[9],> 100 µM
same,GI50,[10],35.5 µM
same,TGI,[10],> 100 µM
same,GI50,[11],6.79 µM
same,LC50 (concentration killing 50% of cells),[11],> 100 µM
same,TGI,[11],38.7 µM
same,GI50,[12],8.3 µM
same,LC50 (concentration killing 50% of cells),[12],> 100 µM
same,TGI,[12],81.9 µM
same,GI50,[13],3.95 µM
same,LC50,[13],> 100 µM
same,TGI,[13],34.8 µM
same,GI50,[14],> 100 µM
same,LC50,[14],> 100 µM
same,TGI,[14],> 100 µM
same,GI50,[15],43.4 µM
same,LC50 (concentration causing 50% net cell kill),[15],> 100 µM
same,TGI,[15],> 100 µM
same,GI50,[16],20.2 µM
same,TGI,[16],> 100 µM
same,GI50,[17],2.67 µM
same,LC50 (concentration giving 50% net cell kill),[17],> 100 µM
same,TGI,[17],15.5 µM
same,GI50,[18],5.48 µM
same,TGI,[18],> 100 µM
same,CC50,[18],> 100 µM
same,GI50,[19],16.6 µM
same,TGI,[19],94.2 µM
same,CC50,[19],> 100 µM
same,GI50,[20],16.8 µM
same,LC50,[20],> 100 µM
same,TGI,[20],85.7 µM
same,GI50,[21],20.8 µM
same,LC50,[21],> 100 µM
same,TGI,[21],92 µM
same,growth at 100 µM,[22],56%
same,GI50,[23],3.92 µM
same,LC50 (concentration killing 50% of cells),[23],> 100 µM
same,TGI,[23],95.8 µM
same,GI50,[24],16 µM
same,LC50 (concentration giving 50% net cell kill),[24],> 100 µM
same,TGI,[24],> 100 µM
same,GI50,[25],9.98 µM
same,TGI,[25],64.8 µM
same,GI50,[26],3.26 µM
same,TGI,[26],36 µM
same,GI50,[27],18 µM
same,TGI,[27],> 100 µM
same,GI50,[28],48 µM
same,TGI,[28],> 100 µM
COc1ccc(/C=N/c2nc3[nH]nc(C)n3c(=O)c2S(=O)(=O)NN2C(=O)C(CN3CCN(C)CC3)SC2c2ccc(OC)cc2)cc1 (stereo not drawn),GI50,[29],28.2 µM
same,LC50,[29],> 100 µM
same,TGI,[29],86.8 µM
same,GI50,[1],13.4 µM
same,TGI,[1],50.8 µM
same,GI50,[2],25.9 µM
same,TGI,[2],60.3 µM
same,GI50,[3],17.8 µM
same,LC50,[3],74.2 µM
same,TGI,[3],36.4 µM
same,GI50,[4],21.1 µM
same,TGI,[4],51.1 µM
same,GI50,[6],5.89 µM
same,LC50 (concentration killing 50% of cells),[6],71.5 µM
same,TGI,[6],47.2 µM
same,GI50,[7],17.7 µM
same,TGI,[7],42 µM
same,CC50,[7],99.6 µM
same,GI50,[8],6.5 µM
same,LC50,[8],61.2 µM
same,TGI,[8],21.8 µM
same,GI50,[9],25.7 µM
same,TGI,[9],72.5 µM
same,GI50,[10],23.6 µM
same,TGI,[10],51.8 µM
same,GI50,[11],17 µM
same,LC50 (concentration killing 50% of cells),[11],78 µM
same,TGI,[11],36.5 µM
same,GI50,[12],21.3 µM
same,LC50 (concentration killing 50% of cells),[12],99.4 µM
same,TGI,[12],46.1 µM
same,GI50,[13],21 µM
same,LC50,[13],93.9 µM
same,TGI,[13],44.4 µM
same,GI50,[14],23.3 µM
same,LC50,[14],96.5 µM
same,TGI,[14],47.4 µM
same,GI50,[15],24.3 µM
same,LC50 (concentration causing 50% net cell kill),[15],90.7 µM
same,TGI,[15],47 µM
same,GI50,[16],27.1 µM
same,TGI,[16],73.3 µM
same,GI50,[17],12.9 µM
same,LC50 (concentration giving 50% net cell kill),[17],60.9 µM
same,TGI,[17],28.1 µM
same,GI50,[18],17.4 µM
same,TGI,[18],34.5 µM
same,CC50,[18],68.4 µM
same,GI50,[19],10.2 µM
same,TGI,[19],31.1 µM
same,CC50,[19],95.1 µM
same,GI50,[20],18.6 µM
same,LC50,[20],68.9 µM
same,TGI,[20],35.8 µM
same,GI50,[21],19.4 µM
same,LC50,[21],82.1 µM
same,TGI,[21],39.9 µM
same,growth at 100 µM,[22],18%
same,GI50,[23],14.7 µM
same,LC50 (concentration killing 50% of cells),[23],70.2 µM
same,TGI,[23],32.2 µM
same,GI50,[24],11.8 µM
same,LC50 (concentration giving 50% net cell kill),[24],86.6 µM
same,TGI,[24],32 µM
same,GI50,[25],14.1 µM
same,TGI,[25],40.2 µM
same,GI50,[26],24.1 µM
same,TGI,[26],64.6 µM
same,GI50,[27],19.1 µM
same,TGI,[27],46.3 µM
same,GI50,[28],31.2 µM
same,TGI,[28],89.4 µM
